Biological target: apoA1 (Homo sapiens, UniProt P02647)
Assay: surface plasmon resonance, protein immobilised on CM5 chip
Format: binding
Summary of the method: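 Biosensor binding-kinetics run: apoA1 covalently coupled to a CM5 sensor chip, with apoA2 and apoE coupled the same way for comparison. Kinetics of test lipid binding to the immobilised protein recorded.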

apoA1, sequence (P02647 25-267): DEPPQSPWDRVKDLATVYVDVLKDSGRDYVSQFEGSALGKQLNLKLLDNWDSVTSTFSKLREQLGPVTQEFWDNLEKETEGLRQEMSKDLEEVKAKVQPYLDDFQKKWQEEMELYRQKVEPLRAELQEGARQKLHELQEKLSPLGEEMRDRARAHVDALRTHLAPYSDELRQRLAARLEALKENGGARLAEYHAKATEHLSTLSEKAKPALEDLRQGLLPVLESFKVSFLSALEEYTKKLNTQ

PIP2 was tested, and the Kd was 140 nM.
